Measured values taken from ChEMBL document CHEMBL4689842, “EUbOPEN Chemogenomics Library wave 1” (2021).

Test system: HEK-293T
Assay: Multiplex assay against HEK293T;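 on Population Tubulin-Different-Phenotype (%): share of the cells with healthy nuclei that show this phenotype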
Format: toxicity, cell-based
Conditions: human
How it was run: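 Cells stained live at seeding with Hoechst33342, BioTracker Green Microtubule Cytoskeleton Dye, MitoTracker Red and Annexin V Alexa Fluor 680 were imaged on a CQ1 microscope at 37°C and 5% CO2 after compound addition. Their classification by CellPathfinder machine-learning gating ran from Hoechst high-intensity objects versus normal cells, to healthy, pyknosed or fragmented nuclei among normal cells, to mitotic or apoptotic among pyknosed cells. Tubulin, mitochondrial-mass and membrane-permeability phenotypes are per cents of healthy-nucleus cells.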

[1] = 12 h, 1 µM, compound concentration 1 uM, replicate 1
[2] = 12 h, 1 µM, compound concentration 1 uM, replicate 2
[3] = 12 h, 10 µM, compound concentration 10 uM, replicate 1
[4] = 12 h, 10 µM, compound concentration 10 uM, replicate 2
[5] = 24 h, 1 µM, compound concentration 1 uM, replicate 1
[6] = 24 h, 1 µM, compound concentration 1 uM, replicate 2
[7] = 24 h, 10 µM, compound concentration 10 uM, replicate 1
[8] = 24 h, 10 µM, compound concentration 10 uM, replicate 2
[9] = 48 h, 1 µM, compound concentration 1 uM, replicate 1
[10] = 48 h, 1 µM, compound concentration 1 uM, replicate 2
[11] = 48 h, 10 µM, compound concentration 10 uM, replicate 1
[12] = 48 h, 10 µM, compound concentration 10 uM, replicate 2

With `CN(C)CC#Cc1ccc(OCCCc2sc(N3CCc4cccc(C(=O)Nc5nc6ccccc6s5)c4C3)nc2C(=O)O)c(F)c1` [A-1155463] the “Population Apoptotic (%)” value [1] was 33%, the “Population Fragmented Nuclei (%)” value [1] was 12% and the “Population Healthy Nuclei (%)” value [1] was 42%. For the same compound, the “Population Hoechst High Intensity Objects (%)” value [1] was 11%, the “Population Membrane Permeable-Phenotype (%)” value [1] was 2% and the “Population Mitochondria Different-Phenotype (%)” value [1] was 68%. For the same compound, the “Population Mitotic Cells (%)” value [1] was 66%, the “Population Normal (%)” value [1] was 88% and the “Population Pyknosed Nuclei (%)” value [1] was 45%. For the same compound, the “Population Tubulin-Different-Phenotype (%)” value [1] was 40%, the “Total Cell Count” value [1] was 278 and the “Population Apoptotic (%)” value [2] was 15%. The “Population Fragmented Nuclei (%)” value [2] was 4%, the “Population Healthy Nuclei (%)” value [2] was 44% and the “Population Hoechst High Intensity Objects (%)” value [2] was 3%. The “Population Membrane Permeable-Phenotype (%)” value [2] was 6%, the “Population Mitochondria Different-Phenotype (%)” value [2] was 17% and the “Population Mitotic Cells (%)” value [2] was 84%. The “Population Normal (%)” value [2] was 96%, the “Population Pyknosed Nuclei (%)” value [2] was 50% and the “Population Tubulin-Different-Phenotype (%)” value [2] was 17%. The “Total Cell Count” value [2] was 177, the “Population Apoptotic (%)” value [3] was 40% and the “Population Fragmented Nuclei (%)” value [3] was 8%. The “Population Healthy Nuclei (%)” value [3] was 41%, the “Population Hoechst High Intensity Objects (%)” value [3] was 10% and the “Population Membrane Permeable-Phenotype (%)” value [3] was 13%. The “Population Mitochondria Different-Phenotype (%)” value [3] was 63%, the “Population Mitotic Cells (%)” value [3] was 59% and the “Population Normal (%)” value [3] was 89%. For the same compound, the “Population Pyknosed Nuclei (%)” value [3] was 49%, the “Population Tubulin-Different-Phenotype (%)” value [3] was 64% and the “Total Cell Count” value [3] was 288. For the same compound, the “Population Apoptotic (%)” value [4] was 18%, the “Population Fragmented Nuclei (%)” value [4] was 20% and the “Population Healthy Nuclei (%)” value [4] was 39%. The “Population Hoechst High Intensity Objects (%)” value [4] was 7%, the “Population Membrane Permeable-Phenotype (%)” value [4] was 10% and the “Population Mitochondria Different-Phenotype (%)” value [4] was 17%. For the same compound, the “Population Mitotic Cells (%)” value [4] was 81%, the “Population Normal (%)” value [4] was 92% and the “Population Pyknosed Nuclei (%)” value [4] was 39%. For the same compound, the “Population Tubulin-Different-Phenotype (%)” value [4] was 26%, the “Total Cell Count” value [4] was 263 and the “Population Apoptotic (%)” value [5] was 48%. For the same compound, the “Population Fragmented Nuclei (%)” value [5] was 11%, the “Population Healthy Nuclei (%)” value [5] was 38% and the “Population Hoechst High Intensity Objects (%)” value [5] was 14%. For the same compound, the “Population Membrane Permeable-Phenotype (%)” value [5] was 4%, the “Population Mitochondria Different-Phenotype (%)” value [5] was 54% and the “Population Mitotic Cells (%)” value [5] was 51%. The “Population Normal (%)” value [5] was 85%, the “Population Pyknosed Nuclei (%)” value [5] was 50% and the “Population Tubulin-Different-Phenotype (%)” value [5] was 37%. The “Total Cell Count” value [5] was 286, the “Population Apoptotic (%)” value [6] was 10% and the “Population Fragmented Nuclei (%)” value [6] was 4%. The “Population Healthy Nuclei (%)” value [6] was 56%, the “Population Hoechst High Intensity Objects (%)” value [6] was 2% and the “Population Membrane Permeable-Phenotype (%)” value [6] was 17%. The “Population Mitochondria Different-Phenotype (%)” value [6] was 7%, the “Population Mitotic Cells (%)” value [6] was 89% and the “Population Normal (%)” value [6] was 97%. The “Population Pyknosed Nuclei (%)” value [6] was 39%, the “Population Tubulin-Different-Phenotype (%)” value [6] was 24% and the “Total Cell Count” value [6] was 220. The “Population Apoptotic (%)” value [7] was 42%, the “Population Fragmented Nuclei (%)” value [7] was 12% and the “Population Healthy Nuclei (%)” value [7] was 43%. The “Population Hoechst High Intensity Objects (%)” value [7] was 10%, the “Population Membrane Permeable-Phenotype (%)” value [7] was 14% and the “Population Mitochondria Different-Phenotype (%)” value [7] was 35%. The “Population Mitotic Cells (%)” value [7] was 57%, the “Population Normal (%)” value [7] was 89% and the “Population Pyknosed Nuclei (%)” value [7] was 44%. The “Population Tubulin-Different-Phenotype (%)” value [7] was 54%, the “Total Cell Count” value [7] was 298 and the “Population Apoptotic (%)” value [8] was 24%. For the same compound, the “Population Fragmented Nuclei (%)” value [8] was 19%, the “Population Healthy Nuclei (%)” value [8] was 52% and the “Population Hoechst High Intensity Objects (%)” value [8] was 3%. The “Population Membrane Permeable-Phenotype (%)” value [8] was 20%, the “Population Mitochondria Different-Phenotype (%)” value [8] was 13% and the “Population Mitotic Cells (%)” value [8] was 75%. The “Population Normal (%)” value [8] was 96%, the “Population Pyknosed Nuclei (%)” value [8] was 28% and the “Population Tubulin-Different-Phenotype (%)” value [8] was 48%. For the same compound, the “Total Cell Count” value [8] was 287, the “Population Apoptotic (%)” value [9] was 33% and the “Population Fragmented Nuclei (%)” value [9] was 16%. The “Population Healthy Nuclei (%)” value [9] was 35%, the “Population Hoechst High Intensity Objects (%)” value [9] was 17% and the “Population Membrane Permeable-Phenotype (%)” value [9] was 9%. For the same compound, the “Population Mitochondria Different-Phenotype (%)” value [9] was 30%, the “Population Mitotic Cells (%)” value [9] was 66% and the “Population Normal (%)” value [9] was 82%. For the same compound, the “Population Pyknosed Nuclei (%)” value [9] was 48%, the “Population Tubulin-Different-Phenotype (%)” value [9] was 37% and the “Total Cell Count” value [9] was 322. For the same compound, the “Population Apoptotic (%)” value [10] was 5%, the “Population Fragmented Nuclei (%)” value [10] was 7% and the “Population Healthy Nuclei (%)” value [10] was 78%. The “Population Hoechst High Intensity Objects (%)” value [10] was 4%, the “Population Membrane Permeable-Phenotype (%)” value [10] was 19% and the “Population Mitochondria Different-Phenotype (%)” value [10] was 4%. The “Population Mitotic Cells (%)” value [10] was 94%, the “Population Normal (%)” value [10] was 95% and the “Population Pyknosed Nuclei (%)” value [10] was 13%. The “Population Tubulin-Different-Phenotype (%)” value [10] was 26%, the “Total Cell Count” value [10] was 397 and the “Population Apoptotic (%)” value [11] was 40%. For the same compound, the “Population Fragmented Nuclei (%)” value [11] was 15%, the “Population Healthy Nuclei (%)” value [11] was 56% and the “Population Hoechst High Intensity Objects (%)” value [11] was 11%. For the same compound, the “Population Membrane Permeable-Phenotype (%)” value [11] was 30%, the “Population Mitochondria Different-Phenotype (%)” value [11] was 13% and the “Population Mitotic Cells (%)” value [11] was 59%. For the same compound, the “Population Normal (%)” value [11] was 88%, the “Population Pyknosed Nuclei (%)” value [11] was 28% and the “Population Tubulin-Different-Phenotype (%)” value [11] was 52%. The “Total Cell Count” value [11] was 390, the “Population Apoptotic (%)” value [12] was 8% and the “Population Healthy Nuclei (%)” value [12] was 65%. For the same compound, the “Population Hoechst High Intensity Objects (%)” value [12] was 3%, the “Population Membrane Permeable-Phenotype (%)” value [12] was 43% and the “Population Mitochondria Different-Phenotype (%)” value [12] was 2%. For the same compound, the “Population Mitotic Cells (%)” value [12] was 91%, the “Population Normal (%)” value [12] was 96% and the “Population Pyknosed Nuclei (%)” value [12] was 19%. For the same compound, the “Population Tubulin-Different-Phenotype (%)” value [12] was 48% and the “Total Cell Count” value [12] was 365.
